Converted amounts (≈) assume the structure as drawn. “And” between values parts separate entries of the source, which are not always exact repeats. Equal entries are not always repeated.
Columns and labels:
[1] = biological target: immobilized GFP (Aequorea victoria, UniProt P42212); experiment: Kinetic analysis of hydrazone-oxime exchange; conditions: catalyst 100 mM, aminooxy fluorophore 5 1 mM
[2] = Kinetic analysis of oxime ligation between 2-pentanone and aminooxy-dansyl 1; conditions: for kobs: 2-pentanone 5.0 mM, 1 150 µM; for kobs/kobs(aniline): vs 100 mM aniline
[3] = Effect of catalyst concentration on kobs, oxime ligation of citral with 1; conditions: citral 30 µM, 1 100 µM
[4] = test system: DHFR^2 M174pAcF; experiment: PEGylation of ketone-containing protein with aminooxy-PEG 12; conditions: catalyst 100 mM, protein 7 µM, aminooxy-PEG 5 mM, pH 7, rt
[5] = biological target: Aldehyde-GFP 4a (Aequorea victoria, UniProt P42212); experiment: Immobilization of aldehyde-GFP 4a from crude cell lysate onto hydrazide beads; conditions: catalyst 100 mM
[6] = Approximate solubility in phosphate buffer; conditions: for solubility: phosphate buffer, pH 7, aqueous buffer
[7] = biological target: GFP-aldehyde 4a (Aequorea victoria, UniProt P42212); experiment: Kinetic analysis of protein labeling via oxime ligation; conditions: catalyst 100 mM, 4a 10 µM, 1 50 µM
[8] = Catalyst screening: oxime ligation of citral with aminooxy-dansyl 1; conditions: catalyst 25 mM; for kobs / kobs/kobs(aniline) / t1/2: citral 50 µM; for kobs: aminooxy-dansyl 1 100 µM, PB pH 7.0, rt; for kobs/kobs(aniline) / t1/2: 1 100 µM; for catalytic efficiency compared with aniline: screening
[9] = biological target: T1, aldehyde-CNTF 9 (Homo sapiens, UniProt P26441); experiment: Rate analysis of coupling between aldehyde-CNTF 9 and aminooxy 5; conditions: catalyst 80 mM, 9 50 µM, 5 600 µM, 5 min
T1 sequence (P26441 1-200): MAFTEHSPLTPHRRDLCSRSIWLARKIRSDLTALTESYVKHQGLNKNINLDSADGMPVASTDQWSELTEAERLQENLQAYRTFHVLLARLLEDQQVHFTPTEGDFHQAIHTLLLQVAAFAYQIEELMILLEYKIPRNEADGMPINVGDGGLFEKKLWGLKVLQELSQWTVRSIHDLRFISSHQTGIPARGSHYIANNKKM
In short: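 Run at rt and started by adding aldehyde-bearing CNTF (stock 60 µM in 50 mM Tris-HCl, pH 7.5). Aliquots were taken every 5 min into SDS loading buffer and flash-frozen in liquid nitrogen. Samples were heated at 98 °C for 4 min, then analysed by SDS-PAGE.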

[10] = phosphate buffer (0.1 M), pH 7.0, rt

SMILES | kobs ([3]; catalyst 25 mM) [M⁻¹ s⁻¹] | kobs/[cat.] ([3]; catalyst 25 mM) [ms^−1 M^−2] | kobs ([3]; catalyst 35 mM) [M⁻¹ s⁻¹] | kobs/[cat.] ([3]; catalyst 35 mM) [ms^−1 M^−2] | kobs ([3]; catalyst 42 mM) [M⁻¹ s⁻¹] | kobs/[cat.] ([3]; catalyst 42 mM) [ms^−1 M^−2] | kobs/[cat.] ([3]; catalyst 50 mM) [ms^−1 M^−2] | Approximate Solubility [6, 10] | kobs [8] [M⁻¹ s⁻¹] | kobs/kobs(aniline) [8] | catalytic efficiency compared with aniline [8] | t1/2 [8] [min] | other results
Nc1ccccc1 [Aniline, aniline, reference compound] | 24.3 ± 0.2 | 0.97 | 33.5 ± 0.2 | 0.96 | 36.9 ± 0.3 | 0.88 | 0.97 | 100 mM | 24.4 ± 0.5 | – | – | – | kobs of immobilized protein release [1]: 0.0159 h⁻¹; kobs ([2]; catalyst 100 mM): 0.082 M⁻¹ s⁻¹ and 0.082 ± 0.0007 M⁻¹ s⁻¹; kobs ([3]; catalyst 50 mM): 48.6 ± 0.2 M⁻¹ s⁻¹; kobs ([3]; catalyst 50 mM, listed as aniline): 48.9 M⁻¹ s⁻¹ and 48.6 M⁻¹ s⁻¹; effect on PEGylation reaction rate [4]: did not have a significant effect on the reaction rate; time to complete immobilization [5]: less than 45 min; solubility ([6]; Approximate Solubility, phosphate buffer (0.1 M), pH 7.0, rt): ~100 mM (≈ 9310 µg/mL); extent of reaction (labeling) in about 90 s [7]: < 7%; kobs [7]: 10.3 M⁻¹ s⁻¹
Nc1cccc(O)c1 [m-Aminophenol, m-aminophenol] | – | – | – | – | – | – | – | – | 23.9 ± 0.5 | 0.98 | – | – | –
Nc1cccc(N)c1 [m-Phenylene-diamine, m-phenylenediamine] | 38.7 ± 0.1 | 1.55 | 58.3 ± 0.3 | 1.66 | 65.6 ± 0.6 | 1.56 | 1.56 | – | – | – | – | – | kobs ([2]; catalyst 100 mM, listed as mPDA): 0.20 ± 0.0016 M⁻¹ s⁻¹; kobs/kobs(aniline) ([2]; catalyst 100 mM): 2.41; kobs ([2]; catalyst 300 mM): 0.36 ± 0.0042 M⁻¹ s⁻¹; kobs/kobs(aniline) ([2]; catalyst 300 mM): 4.45; kobs ([2]; catalyst 500 mM): 0.73 ± 0.0071 M⁻¹ s⁻¹; kobs/kobs(aniline) ([2]; catalyst 500 mM): 8.89; kobs ([2]; catalyst 700 mM): 1.17 ± 0.013 M⁻¹ s⁻¹; kobs/kobs(aniline) ([2]; catalyst 700 mM): 14.3; kobs ([2]; catalyst 900 mM): 1.69 ± 0.022 M⁻¹ s⁻¹; kobs/kobs(aniline) ([2]; catalyst 900 mM): 20.7; kobs ([3]; catalyst 50 mM, listed as mPDA): 78.2 ± 0.7 M⁻¹ s⁻¹; extent of protein labeling (Coomassie gel) [9]: almost all of the protein was labeled
Nc1ccccc1C(=O)O [o-Aminobenzoic acid, o-aminobenzoic acid] | – | – | – | – | – | – | – | – | 24.8 ± 0.8 | 1.01 | equal to or less efficient than aniline | – | solubility [6]: > 2000 mM
Nc1ccccc1N [o-Phenylene-diamine, o-phenylenediamine] | – | – | – | – | – | – | – | very soluble (>1 M) | 18.1 ± 0.3 | 0.74 | equal to or less efficient than aniline | 7.47 | –
Nc1ccc(N)cc1 [p-Phenylene-diamine, p-phenylenediamine] | – | – | – | – | – | – | – | very soluble (>1 M) | 29.2 ± 0.7 | 1.20 | more efficient compared with aniline | 4.63 | –
